Results from different studies.
Lines come from different studies, so protocols differ.
Cell line: MDA-MB-231
Read-out: cell growth or viability

CO[C@]1([C@@H]2CSC(=O)N2C(=O)c2ccccc2)C[C@H]2C[C@@H](CC[C@H](C)/C=C\C=C\CC/C(C)=C\C(=O)O2)O1 — IC50 (MTT; 72 h): 4.48 µM
COc1ccc2c(c1)[nH]c1c(C)nccc12 — IC50 (MTT; 72 h): 16.7 µM
N.N.[Cl][Pt][Cl] — IC50 (48 h): 27.5 µM
N.N.O=C([O-])C1(C(=O)[O-])CCC1.[Pt+2] — IC50 (MTT; 96 h): 33 µM
CCCc1cc(=O)n2nc(NCc3c(F)cc(Cl)cc3F)c(C#N)c2[nH]1 — IC50 (ATP luminescence; 72 h): > 50 µM
COC(C(=O)N1C(=O)SCC1C1(OC)CC2CC(CCC(C)C=CC=CCCC(C)=CC(=O)O2)O1)c1ccccc1 (stereo not drawn) — IC50 (MTT; 72 h): 26.2 µM
CC(C)=CCc1c(O)cc2oc3cc(O)c(O)c(CC=C(C)C)c3c(=O)c2c1O — IC50 (48 h): 16.4 µM
C/C1=C/C(=O)O[C@@H]2C[C@@H](CC[C@H](C)/C=C\C=C\CC1)O[C@@](OC(=O)c1ccccc1)([C@@H]1CSC(=O)N1)C2 — IC50 (MTT; 72 h): 5.05 µM
CC1=CC(=O)c2c(O)cccc2C1=O — IC50 (MTT; 24 h): 4.4 µM
O=C(O)CCCc1ccc(N(CCCl)CCCl)cc1 — IC50 (CCK-8; 48 h): > 50 µM
N.N.[Cl][Pt][Cl] — IC50 (SRB): 12.2 µM
Nc1cc(I)c(I)cc1N — IC50 (72 h): 65 µM
